Screening results deposited in PubChem BioAssay by Sanford-Burnham Center for Chemical Genomics.
NadD block: NadD (S. aureus) enzyme inhibition; purified NadD enzyme, colorimetric absorbance read-out; inhibition, % at 20 µM; hit rate 0.78% among 360,000; in the data active = inhibition above about 26%
Scp-1 inhibitor: inhibitors of human Scp-1 phosphatase. Recombinant Scp1, phosphopeptide, malachite green phosphate absorbance. inhibition, % at 20 µM. hit rate 0.88% among 340,000. AID 493091;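 active = inhibition above about 50% at 20 µM, limit read from the data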;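 note: plate controls were DMSO wells with enzyme for no effect and wells lacking enzyme for full effect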
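Material – SCP-1 phosphatase catalytic domain, residues 76-261 · Buffer or medium – Acidic Tris acetate buffer with magnesium and detergent · Also added – Phospho 17-mer peptide substrate · Compound – single 20 µM dose, 1% DMSO · Times – 45 min room-temperature reaction, 5 min colour, 30 min stabiliser · Technique – Phosphate-binding colour reagent, absorbance read at 630 nm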
STEP block: STEP (human) phosphatase inhibition; recombinant STEP, OMFP fluorogenic substrate, fluorescence; inhibition, % at 20 µM; hit rate 0.25% among 360,000; AID 588621;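 active = inhibition at 20 µM, scaled per plate between control wells, above about 37%, limit read from the data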;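 note: 0% = DMSO with enzyme and substrate and 100% = substrate only without enzyme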
Target sequence (P54829 whole entry, looked up): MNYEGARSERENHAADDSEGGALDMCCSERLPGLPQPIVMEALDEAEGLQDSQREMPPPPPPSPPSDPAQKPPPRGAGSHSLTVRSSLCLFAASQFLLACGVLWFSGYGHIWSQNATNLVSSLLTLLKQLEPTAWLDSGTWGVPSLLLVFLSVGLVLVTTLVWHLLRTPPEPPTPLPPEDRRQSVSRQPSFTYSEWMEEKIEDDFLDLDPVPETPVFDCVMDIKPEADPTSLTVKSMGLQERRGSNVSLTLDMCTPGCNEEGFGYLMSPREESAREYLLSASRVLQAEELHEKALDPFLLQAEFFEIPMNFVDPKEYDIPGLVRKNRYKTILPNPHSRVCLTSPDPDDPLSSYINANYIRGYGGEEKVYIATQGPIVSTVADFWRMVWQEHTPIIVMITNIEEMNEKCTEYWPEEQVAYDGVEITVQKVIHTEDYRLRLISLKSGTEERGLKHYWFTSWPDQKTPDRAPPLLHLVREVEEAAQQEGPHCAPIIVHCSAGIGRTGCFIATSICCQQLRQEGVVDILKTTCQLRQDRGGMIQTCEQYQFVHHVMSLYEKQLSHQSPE
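System: STEP (striatal-enriched tyrosine phosphatase) enzyme, cell-free; medium: Bis-Tris pH 6.0 buffer with DTT, detergent; dosing: 20 µM, 1% DMSO; times: reaction 20 min, ambient temperature; detection: fluorescence, 480/540 nm; read-out basis: normalized % inhibition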
SUMO1 PPI mod: modulators of human SUMO1-mediated protein-protein interactions | SUMO1 binding to a labelled peptide, TR-FRET, 1 h | hit rate 0.33% among 360,000 | inhibition, % at 20 µM; in the data active = inhibition above about 37%
DNMT1 block: blocks human DNA methyltransferase DNMT1 | P26358 | DNMT1 molecular beacon, Hinp1I cleavage, fluorescence | hit rate 0.83% among 360,000 | inhibition (reported as % activation of signal), % at 10 µM; in the data active = inhibition above about 50%
LMPTP inh: blocks human LMPTP phosphatase; P24666; hit rate 0.22% among 360,000; inhibition, % at 20 µM; recombinant LMPTP-A, OMFP fluorogenic substrate, fluorescence intensity;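 active = compounds that cut the enzyme signal by at least half of the control window in the single-dose screen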;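 note: plate controls were DMSO wells with enzyme plus substrate for no effect and substrate without enzyme for full effect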
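Material: LMPTP-A; amount: 0.625 nM enzyme; doses: single 20 µM dose; times: reaction 50 min, room temperature, dark; technique: fluorescence intensity of OMFP turnover product; benchmarks: no-enzyme and uninhibited controls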
Beacon interf DR: beacon fluorescence artifact, dose response counter-screen; shares compounds with DNMT1 block; molecular beacon fluorescence, spectral interference counter-screen; IC50, µM; 200 tested, under 10 active; call rule not given here
DNMT1 inh conf: confirmation of human DNMT1 inhibitors; shares compounds with DNMT1 block; AID 602385; hit rate 8% among 2,300; inhibition, % at 10 µM; DNMT1 molecular beacon HinP1I cleavage, fluorescence;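 active = average inhibition of at least 30% in the single-concentration confirmation test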
DNMT1 interf: beacon fluorescence artifact counter-screen; hit rate 1% among 2,300; DNMT1 molecular beacon spectral interference counterscreen, fluorescence 485/520; shares compounds with DNMT1 block; activation (fluorescence interference), % at 10 µM;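 active = activation of at least 30% at 10 µM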;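 note: DNMT1 catalytic domain with a HinP1I cleavage step and a FAM/dabcyl DNA beacon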
Starred values were filed as active, the others as inactive; . = not tested or not shown. Only some compounds are listed: those with a hit (about 2.4% of all), similar ones and a draw of the others.

SMILES	NadD block	Scp-1 inhibitor	STEP block	SUMO1 PPI mod	DNMT1 block	LMPTP inh	DNMT1 inh conf	DNMT1 interf	others
NC(=O)CC(NC(=O)Cc1ccc(Br)cc1)c1ccc(NCCc2ccc(F)cc2)c([N+](=O)[O-])c1 (stereo unspecified)	-4	1	2	-10	53*	2	2	0
O=C(c1cnsn1)N1CCC(CO)(Cc2ccc(Cl)cc2)CC1	12	-1	-4	-3	5	0	.	.
Cc1cc(C)n(-c2nc(Nc3ccccc3)nc(-n3nc(C)cc3C)n2)n1	17	10	2	3	64*	1	1	0
CCOCCCNC(=O)c1ccccc1SCC	1	3	2	4	52*	0	3	7
O=C(c1ccccc1)N1N=C(c2ccccc2)CC1c1cccs1 (stereo unspecified)	-8	-19	1	-1	89*	5	1	4
O=C(COC(=O)CCC(=O)c1ccccc1)Nc1nnc(-c2ccccc2)o1	7	-11	3	5	2	-1	.	.
COc1ccc(N2C3=C(C(=O)CC(C)(C)C3)C(c3ccccc3OC)C3=C2CC(C)(C)CC3=O)cc1	-4	-10	0	-7	-8	1	.	.
O=C1C2CCCN2C(c2ccco2)N1c1ccc(F)cc1 (stereo unspecified)	-5	-5	-4	-1	2	1	.	.
Cn1cc(SCC(=O)NCc2ccc(F)cc2)c2ccccc21	-8	-6	-2	-2	4	0	.	.
Cc1cccc(NC(=S)N=Nc2c(O)[nH]c3ccccc23)c1	10	-10	1	12	-10	0	.	.
CC1(C)OC2CC3C4CC=C5CC(O)CCC5(C)C4CCC3(C)C2(C(=O)CO)O1 (stereo unspecified)	1	-4	0	-3	67*	4	2	4
NC1=NC2(CCCCC2)n2c(nc3ccccc32)N1	-2	-7	0	0	8	22	.	.
Cc1cc(NC(=O)Nc2cc(Cl)sc2Cl)no1	0	0	-1	3	-2	0	.	.
CN(C)C1CCCCC=CC(=O)NC1 (stereo unspecified)	-5	.	-2	3	52*	-2	7	7
O=C(Oc1ccc(/C=N/NC(=O)c2ccccc2F)cc1)c1ccccc1	2	-2	3	2	5	1	.	.
Cc1nc(SCCC(C)C)c([N+](=O)[O-])[nH]1	9	3	3	-29	94*	-1	7	6
CS(=O)(=O)N1CCN(c2ccccc2NC(=O)c2cccnc2)CC1	0	0	1	-2	-1	-2	.	.
O=C(CSc1nnc2c(n1)[nH]c1ccc(F)cc12)NC1CC1	-1	-1	0	-10	1	0	.	.
CC(=O)c1ccc(N=Cc2c(O)n(-c3cc(Cl)ccc3N3CCOCC3)c(=O)c3ccccc23)cc1	6	-14	7	-8	86*	4	4	5
COc1ccc(Br)cc1CNC(=O)C1CCN(S(=O)(=O)N2CCC(C)CC2)CC1	-1	-11	2	4	-3	1	.	.
O=C(C[C@H]1C/C=C\C[C@@H](Cc2ccc(F)cc2)C(=O)O[C@H](c2ccccc2)CNC1=O)N[C@@H](CO)Cc1ccccc1	5	0	0	0	85*	1	0	-6
Fc1ccc(-[n+]2nc(Nc3ccccc3)sc2-c2c(Cl)cccc2Cl)cc1	8	1	-1	-7	1	4	.	.
COc1ccc(OC)c(/C=C/c2ccnc3ccccc23)c1	2	2	0	-18	-3	6	.	.
COC(=O)c1ccccc1NC(=O)c1cc(-c2cccs2)on1	-1	0	2	0	56*	5	3	-3
O=C(Cn1cc2c(n1)CCCC2)NCCCN1CCCC1	0	-12	3	-29	-6	-4	.	.
SMILES	NadD block	Scp-1 inhibitor	STEP block	SUMO1 PPI mod	DNMT1 block	LMPTP inh	DNMT1 inh conf	DNMT1 interf	others
N#Cc1ccc(NC(=O)COC(=O)CCc2nc3ccccc3c(=O)[nH]2)cc1	-1	-5	-1	-1	3	1	.	.
NC(=O)CC(NC(=O)Cc1ccc(Br)cc1)c1ccc(N2CCC(Cc3ccccc3)CC2)c([N+](=O)[O-])c1 (stereo unspecified)	6	8	7	6	87*	0	-7	-5
CCOc1ccc(OCc2ccc(C(=O)NC(C)(C)C)o2)cc1	-3	6	3	0	49	-1	9	2
C[C@H](CO)N1C[C@H](C)[C@@H](CN(C)S(=O)(=O)c2ccccc2F)Oc2ncc(Br)cc2C1=O	-2	.	2	3	0	-1	.	.
CC(CCc1ccco1)NC(=O)c1cccc2c1C(=O)N(C1CCCCC1)C2 (stereo unspecified)	6	-8	4	2	1	1	.	.
Cc1ccc(-n2nc3c4c(cccc4c2=O)-c2ccccc2-3)cc1	11	-5	2	-6	52*	4	2	0
N#Cc1ccc(CSc2nnc(NC(=O)CCc3nc4ccccc4c(=O)[nH]3)s2)cc1	12	-4	1	8	68*	1	0	-5
COC(=O)[C@@H]1C[C@@]2(O)[C@H](O)[C@H](O)[C@H](O)C[C@H]2N1Cc1cc(OC)cc(OC)c1	-1	2	1	3	4	-1	.	.
CC(C)c1nc2sc3c(SCC(=O)NCc4ccco4)ncnc3c2c2c1CCC2	46*	32	1	0	83*	3	-1	-1
Cc1ccc(C(=O)OCC(=O)NCc2ccco2)s1	-2	39	0	0	58*	4	1	-1
Cc1noc(C)c1COc1ccc(C(=O)OCC(=O)N2CC(=O)Nc3ccccc32)cc1	0	0	-5	1	3	0	.	.
Cc1cccc(NC(=O)CN2C(=O)CCSc3ccc(S(=O)(=O)N4CCOCC4)cc32)c1C	-1	42	35	1	19	9	.	.
COc1ccc(/C=C2/C(=O)N(Cc3ccccc3)N=C2C)cc1	3	-4	0	10	10	0	.	.
CCc1ccc(-c2nc(NC(=O)c3ccc(OCC(=O)Nc4ccc(F)cc4)c(OC)c3)sc2C)cc1	20	-5	1	-12	61*	-1	0	1
Cc1cc(N)n(-c2ccc(C)c(C)c2)n1	-4	-8	-2	-2	-3	-1	.	.
CC1CCN(S(=O)(=O)c2ccc(-c3nnc(SCc4cccnc4)o3)cc2)CC1	11	0	-2	-1	55*	1	2	1
N#Cc1c(N)nc2c(c1N)CC(CCl)O2 (stereo unspecified)	19	-5	-1	13	93*	4	4	5
Cc1cc(Nc2ccc([N+](=O)[O-])cc2)c2ccccc2n1	0	-7	-2	-23	-9	46	.	.
